Assay [1] deals with T1, D(4) dopamine receptor (Homo sapiens, UniProt P21917).
T1 sequence (P21917 whole entry): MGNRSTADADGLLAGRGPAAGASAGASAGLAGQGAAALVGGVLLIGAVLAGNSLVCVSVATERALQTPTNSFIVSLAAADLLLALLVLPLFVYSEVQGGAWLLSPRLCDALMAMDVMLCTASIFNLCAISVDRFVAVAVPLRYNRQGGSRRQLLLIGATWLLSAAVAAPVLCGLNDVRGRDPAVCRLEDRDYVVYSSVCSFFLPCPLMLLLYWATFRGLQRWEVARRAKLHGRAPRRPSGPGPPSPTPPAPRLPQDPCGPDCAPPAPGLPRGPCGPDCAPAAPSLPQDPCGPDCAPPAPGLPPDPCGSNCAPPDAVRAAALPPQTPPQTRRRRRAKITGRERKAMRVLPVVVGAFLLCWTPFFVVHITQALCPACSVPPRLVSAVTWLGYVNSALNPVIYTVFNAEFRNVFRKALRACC
Briefly: Displacement of [3H]N-methylspiperone from human D4.4 receptor stably expressed in HEK293T cells co-expressing ElucN-betaarr2 hD4.4R-ELuc incubated for 60 mins by scintillation counting analysis. It counts as cell-based. A general note: Loss of bound radioactivity is the signal in a displacement assay; it reports binding, not function.

In assay [2] the target is D(1B) dopamine receptor (Homo sapiens, UniProt P21918). Briefly: Displacement of [3H]SCH23390 from human D5 receptor stably expressed in HEK293T cells co-expressing luciferase and CEK incubated for 60 mins by scintillation counting analysis. It counts as cell-based.
D(1B) dopamine receptor, sequence (P21918 whole entry): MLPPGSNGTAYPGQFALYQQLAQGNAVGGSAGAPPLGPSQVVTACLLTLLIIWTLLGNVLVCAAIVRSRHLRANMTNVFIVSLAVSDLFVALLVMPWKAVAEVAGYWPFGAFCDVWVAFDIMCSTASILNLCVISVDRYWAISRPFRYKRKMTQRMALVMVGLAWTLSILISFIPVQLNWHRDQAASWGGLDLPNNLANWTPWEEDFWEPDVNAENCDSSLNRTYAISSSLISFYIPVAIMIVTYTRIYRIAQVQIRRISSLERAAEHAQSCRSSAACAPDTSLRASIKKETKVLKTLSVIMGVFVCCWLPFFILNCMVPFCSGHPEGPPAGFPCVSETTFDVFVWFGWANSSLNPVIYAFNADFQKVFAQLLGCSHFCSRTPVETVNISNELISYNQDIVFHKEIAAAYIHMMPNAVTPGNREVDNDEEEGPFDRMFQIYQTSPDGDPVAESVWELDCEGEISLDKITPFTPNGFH
In assay [3] the target is T2, Muscarinic acetylcholine receptor M4 (Homo sapiens, UniProt P08173).
T2 sequence (P08173 whole entry): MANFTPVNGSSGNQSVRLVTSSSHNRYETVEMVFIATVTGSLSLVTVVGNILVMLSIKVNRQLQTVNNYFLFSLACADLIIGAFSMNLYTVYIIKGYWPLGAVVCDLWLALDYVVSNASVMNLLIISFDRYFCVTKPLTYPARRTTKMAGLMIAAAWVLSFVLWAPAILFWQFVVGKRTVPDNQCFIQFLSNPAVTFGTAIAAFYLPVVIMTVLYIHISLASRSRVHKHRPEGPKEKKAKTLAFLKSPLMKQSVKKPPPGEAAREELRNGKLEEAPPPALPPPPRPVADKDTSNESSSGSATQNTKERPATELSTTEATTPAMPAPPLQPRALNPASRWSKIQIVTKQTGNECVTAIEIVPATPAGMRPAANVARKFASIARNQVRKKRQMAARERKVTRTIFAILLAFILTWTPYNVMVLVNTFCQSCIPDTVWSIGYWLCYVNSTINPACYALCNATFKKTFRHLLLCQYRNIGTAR
Briefly: Displacement of [3H]N-methylscopolamine from human muscarinic acetylcholine M4 receptor stably expressed in CHO cells by radioligand competition binding based analysis. It counts as cell-based. A digest of the protocol:
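Whole CHO cells stably expressing hM1–hM5, competed against [3H]N-methylscopolamine. Kd/applied concentrations in nM: M1 0.17/0.2, M2 0.10/0.2, M3 0.12/0.2, M4 0.052/0.1, M5 0.20/0.3.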

Assay [4] has as its target T3, Alpha-2A adrenergic receptor (Homo sapiens, UniProt P08913).
T3 sequence (P08913 whole entry): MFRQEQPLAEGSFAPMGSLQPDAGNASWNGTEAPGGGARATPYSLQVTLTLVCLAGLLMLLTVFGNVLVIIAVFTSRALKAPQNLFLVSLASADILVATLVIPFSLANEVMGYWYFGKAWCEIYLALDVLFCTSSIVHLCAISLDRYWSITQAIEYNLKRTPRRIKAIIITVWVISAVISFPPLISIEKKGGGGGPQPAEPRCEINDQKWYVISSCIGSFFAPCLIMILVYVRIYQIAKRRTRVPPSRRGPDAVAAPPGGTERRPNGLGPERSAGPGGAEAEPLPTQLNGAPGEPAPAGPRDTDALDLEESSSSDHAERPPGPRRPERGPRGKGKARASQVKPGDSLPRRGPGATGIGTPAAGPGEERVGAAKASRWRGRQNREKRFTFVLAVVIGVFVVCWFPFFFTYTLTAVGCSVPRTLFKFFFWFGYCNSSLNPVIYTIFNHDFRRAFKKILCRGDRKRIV
Briefly: Displacement of [3H]RX821002 from human alpha-2A adrenergic receptor […] in HEK293T cell membrane incubated for 2 hrs by scintillation counting analysis. It counts as cell membranes. In outline:
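Transiently transfected HEK293T membranes in 50 mM Tris, pH 7.4. α2A: 10 μg/well, 0.5 nM [3H]RX821002, nonspecific with 10 μM RX821002. μOR: 6 μg/well, 0.3 nM [3H]diprenorphine, nonspecific with 10 μM naloxone. Ki from IC50 by Cheng–Prusoff.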

Assay [5] has as its target Beta-2 adrenergic receptor (Homo sapiens, UniProt P07550). As to the kind of experiment: Displacement of [3H]CGP12177 from human beta-2 adrenergic receptor […] in HEK293T cell membrane incubated for 2 hrs by scintillation counting analysis. It counts as cell membranes. In outline:
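Membranes of transiently transfected HEK293T cells in 25 mM HEPES, 5 mM MgCl2, 1 mM EDTA, 0.01% BSA, pH 7.4. β1 at 2 μg/well, β2 at 4 μg/well, with 0.2 nM [3H]CGP12177. Nonspecific binding with 10 μM CGP12177. IC50 converted to Ki by Cheng–Prusoff.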

The target of assay [6] is T4, 5-hydroxytryptamine receptor 1A (Homo sapiens, UniProt P08908).
T4 sequence (P08908 whole entry): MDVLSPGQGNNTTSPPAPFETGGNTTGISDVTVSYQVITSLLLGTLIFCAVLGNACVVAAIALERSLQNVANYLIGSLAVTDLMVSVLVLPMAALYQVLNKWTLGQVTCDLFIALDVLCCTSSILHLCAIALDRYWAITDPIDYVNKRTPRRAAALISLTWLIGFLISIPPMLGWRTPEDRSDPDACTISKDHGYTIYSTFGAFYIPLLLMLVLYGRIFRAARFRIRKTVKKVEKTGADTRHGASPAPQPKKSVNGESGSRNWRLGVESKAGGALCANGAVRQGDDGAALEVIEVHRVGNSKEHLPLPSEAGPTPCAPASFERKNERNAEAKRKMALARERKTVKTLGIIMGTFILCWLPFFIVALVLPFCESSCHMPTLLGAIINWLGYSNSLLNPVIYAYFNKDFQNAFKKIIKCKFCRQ
As to the kind of experiment: Displacement of […] from human 5HT1A stably expressed in HEK293T cell membrane incubated for 2 hrs by scintillation counting analysis. It counts as cell membranes.

For assay [7], the target named is Histamine H1 receptor (Homo sapiens, UniProt P35367).
Histamine H1 receptor, sequence (P35367 whole entry): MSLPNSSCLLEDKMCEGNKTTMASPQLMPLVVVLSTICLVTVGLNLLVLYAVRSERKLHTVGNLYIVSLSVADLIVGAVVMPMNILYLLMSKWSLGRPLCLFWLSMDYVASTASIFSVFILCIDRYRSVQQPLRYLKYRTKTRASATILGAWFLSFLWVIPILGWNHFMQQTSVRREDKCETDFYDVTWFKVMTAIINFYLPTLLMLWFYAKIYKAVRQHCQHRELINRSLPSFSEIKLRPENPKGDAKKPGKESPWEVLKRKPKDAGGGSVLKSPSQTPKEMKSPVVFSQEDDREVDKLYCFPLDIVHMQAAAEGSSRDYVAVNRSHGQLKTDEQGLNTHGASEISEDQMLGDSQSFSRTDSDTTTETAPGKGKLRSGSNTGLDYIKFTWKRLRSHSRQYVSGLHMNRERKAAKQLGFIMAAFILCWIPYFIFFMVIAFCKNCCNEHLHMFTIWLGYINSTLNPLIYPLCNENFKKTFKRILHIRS

Experimental findings from ChEMBL document CHEMBL5149991 (J Med Chem, 2021) are described below.

The structures appear in SMILES notation. Where only a bound is given, the exact number is not on record here.

Beta-2 adrenergic receptor, sequence (P07550 whole entry): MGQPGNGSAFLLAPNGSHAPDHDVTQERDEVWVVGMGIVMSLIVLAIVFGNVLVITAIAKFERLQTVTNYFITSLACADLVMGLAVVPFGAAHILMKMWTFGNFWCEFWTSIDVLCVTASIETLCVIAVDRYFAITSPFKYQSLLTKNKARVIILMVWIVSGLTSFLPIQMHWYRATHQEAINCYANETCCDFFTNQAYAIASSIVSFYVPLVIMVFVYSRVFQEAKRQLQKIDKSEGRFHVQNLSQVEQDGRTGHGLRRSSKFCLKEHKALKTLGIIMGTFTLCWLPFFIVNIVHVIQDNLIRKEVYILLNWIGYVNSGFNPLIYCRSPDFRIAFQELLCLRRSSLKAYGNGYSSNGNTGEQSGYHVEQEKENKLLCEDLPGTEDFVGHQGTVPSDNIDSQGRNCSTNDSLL

What is called Kd is the constant that tells how readily two partners part at equilibrium. A high value points to lower affinity. In general, pKi refers to −log10 of the Ki, conventionally taken in molar units. The low end stands for a high Ki, the high end for a low Ki. A word on the Ki: it is the equilibrium dissociation constant of an inhibitor or competing ligand from its target. Lower therefore signals a stronger hold on the target. `CCCCCNC(=O)/N=C(\N)NCCCc1nnc(N)s1.O=C(O)C(F)(F)F.O=C(O)C(F)(F)F`: the Kd in assay [1] is 0.078 nM; in assay [2], 0.24 nM; in assay [3], 0.052 nM; in assay [4] it was 0.6 nM; in assay [5] it was 0.07 nM; in assay [6], 0.08 nM. The molecule also came in with a Kd in assay [7] of 4.5 nM. Also, the pKi in assay [1] is 5.65; in assay [2] it was 4.46; in assay [3] it was less than 5; in assay [4] it was 5.31; in assay [5], 4.2; in assay [6] it was 4.49. For the same molecule, the Ki in assay [7] was 6460 nM.
With `CCCCCNC(=O)/N=C(\N)NCCCc1sc(N)nc1C`, the Kd was found to be 0.078 nM in assay [1]; 0.24 nM in assay [2]; 0.052 nM in assay [3]; 0.6 nM in assay [4]; 0.07 nM in assay [5]; 0.08 nM in assay [6]. Besides, the pKi in assay [1] is 6.96; in assay [2], 5.4; in assay [3] it was less than 5; in assay [4], 6.05; in assay [5], 4.93; in assay [6], 5.18.
As for `N/C(=N\C(=O)NCc1ccccc1)NCCCc1nnc(N)s1`, the Kd in assay [1] was 0.078 nM; in assay [2], 0.24 nM; in assay [3], 0.052 nM; in assay [4], 0.6 nM; in assay [5], 0.07 nM; in assay [6] it was 0.08 nM. For the same molecule, the Kd in assay [7] is 4.5 nM. The pKi in assay [1] was 6.17; in assay [2], 4.95; in assay [3] it was more than 5.5; in assay [4], 5.9; in assay [5], 4.4; in assay [6], 4.56. This molecule also gave a Ki in assay [7] of 5370 nM.
Consider `C[C@@H](NC(=O)/N=C(\N)NCCCc1ncn[nH]1)c1ccccc1`, for which the Kd in assay [1] worked out at 0.078 nM; in assay [2], 0.24 nM; in assay [3], 0.052 nM; in assay [4], 0.6 nM; in assay [5], 0.07 nM; in assay [6], 0.08 nM. Further, in assay [7], the Kd is 4.5 nM. Besides, the pKi was 5.18 in assay [1]; 4.62 in assay [2]; more than 5 in assay [3]; 6.07 in assay [4]; 4.45 in assay [5]; 4.29 in assay [6]. In addition, in assay [7], the Ki was 7940 nM.
